pIC50: −log10 of the molar value. Activity calls are given as the source filed them. The calls are words filed in the database; no cut-off is given here.
Legend:
[1] = target: Telomerase reverse transcriptase (Homo sapiens) (UniProt O14746); test: Residual activity of human TERT in H1299 cells at 100 uM after 24 hrs by SEAP reporter gene assay
[2] = target: Telomerase reverse transcriptase (Homo sapiens) (UniProt O14746); test: Residual activity of human TERT in H1299 cells at 10 uM after 24 hrs by SEAP reporter gene assay
[3] = target: Telomerase reverse transcriptase (Homo sapiens) (UniProt O14746); test: Residual activity of human TERT in H1299 cells at 1 uM after 24 hrs by SEAP reporter gene assay
[4] = Growth of human H1299 cells at 10 uM after 48 hrs by MTT assay; settings: NCI-H1299, 48 h
[5] = Growth of human H1299 cells at 1 uM after 48 hrs by MTT assay; settings: NCI-H1299, 48 h
[6] = system: PC-3; test: Cytotoxicity against human PC3 cells after 48 hrs by SRB assay; format: functional, cell-based; settings: PC-3, 48 h
In short: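 PC-3 cells grown in RPMI1640 with 10% FBS at 37 °C, 5% CO₂. Seeded in medium with 5% FBS; after 24 h, one plate fixed with 10% TCA as T₀. Compound or 0.1% DMSO vehicle added for 48 h, then TCA fixation and 0.4% SRB in 1% acetic acid. Dye solubilized in 10 mM Trizma base, absorbance read at 515 nm. IC50 is the concentration giving 50% reduction of the protein gain in controls.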

[7] = Growth of human H1299 cells at 100 uM 48 hrs by MTT assay; settings: NCI-H1299, 48 h
[8] = target: Telomerase reverse transcriptase (Homo sapiens) (UniProt O14746); test: Inhibition of telomerase activity in human H1299 cell free extract at 10 uM by modified TRAP assay
In short: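 TRAP assay using total cell lysate from H1299 lung cancer cells as the telomerase source, with protein measured against BSA standards. Compounds tested at 10 µM. Controls were lysate without inhibitor (positive) and RNase A-treated extract without inhibitor (negative).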

Telomerase reverse transcriptase (Homo sapiens), sequence (O14746 whole entry): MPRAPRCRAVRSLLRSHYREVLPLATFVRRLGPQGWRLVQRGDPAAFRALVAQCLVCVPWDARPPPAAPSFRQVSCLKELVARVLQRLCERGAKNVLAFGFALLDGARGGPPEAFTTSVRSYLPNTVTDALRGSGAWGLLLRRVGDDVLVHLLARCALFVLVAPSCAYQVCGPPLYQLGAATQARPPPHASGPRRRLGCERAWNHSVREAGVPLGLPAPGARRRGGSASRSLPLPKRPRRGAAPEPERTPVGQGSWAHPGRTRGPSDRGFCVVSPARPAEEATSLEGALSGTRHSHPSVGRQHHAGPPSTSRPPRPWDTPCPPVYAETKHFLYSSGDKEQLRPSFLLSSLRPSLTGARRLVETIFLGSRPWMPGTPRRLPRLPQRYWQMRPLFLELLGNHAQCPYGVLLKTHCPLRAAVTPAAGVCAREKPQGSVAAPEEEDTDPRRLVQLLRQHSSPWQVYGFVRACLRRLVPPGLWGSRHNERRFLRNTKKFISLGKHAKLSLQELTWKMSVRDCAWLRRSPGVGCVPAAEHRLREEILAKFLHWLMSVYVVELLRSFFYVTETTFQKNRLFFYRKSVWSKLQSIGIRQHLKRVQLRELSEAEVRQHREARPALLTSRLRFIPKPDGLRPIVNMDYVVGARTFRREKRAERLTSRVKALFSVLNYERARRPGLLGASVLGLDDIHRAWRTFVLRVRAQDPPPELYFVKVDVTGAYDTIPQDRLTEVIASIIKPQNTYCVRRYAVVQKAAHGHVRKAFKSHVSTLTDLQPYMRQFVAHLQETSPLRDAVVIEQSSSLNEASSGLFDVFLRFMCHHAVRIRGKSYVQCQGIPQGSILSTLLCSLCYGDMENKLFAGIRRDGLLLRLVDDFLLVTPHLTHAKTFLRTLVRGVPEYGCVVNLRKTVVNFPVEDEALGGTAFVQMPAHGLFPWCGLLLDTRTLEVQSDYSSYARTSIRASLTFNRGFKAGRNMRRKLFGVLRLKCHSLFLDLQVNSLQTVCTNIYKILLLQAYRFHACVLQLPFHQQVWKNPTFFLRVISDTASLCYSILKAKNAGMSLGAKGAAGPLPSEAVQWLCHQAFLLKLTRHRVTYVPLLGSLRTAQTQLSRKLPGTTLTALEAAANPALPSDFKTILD

SMILES	residual activity [1] [%]	residual activity [2] [%]	residual activity [3] [%]	growth, % of control at 10 µM [4] [%]	growth, % of control at 1 µM [5] [%]	pIC50 [6]	growth, % of control at 100 µM [7] [%]	inhibition [8]
Cc1ccc(C(=O)Nc2c(NC(=O)CN3CCCCC3)ccc3c2C(=O)c2ccccc2C3=O)cc1	8	70	85	70	86	< 4.70	10	inactive
Cc1ccc(C(=O)Nc2c(NC(=O)CN(C)CCc3ccccn3)ccc3c2C(=O)c2ccccc2C3=O)cc1	22	11	94	46	90	5.18	1	inactive
O=C(CCl)Nc1ccc2c(c1NC(=O)c1ccc(F)cc1)C(=O)c1ccccc1C2=O	0	2	11	4	10	5.50	0	inactive
O=C(CCl)Nc1ccc2c(c1NC(=O)c1cccc(Cl)c1)C(=O)c1ccccc1C2=O	3	6	80	5	89	5.45	0	inactive
O=C(CCl)Nc1ccc2c(c1NC(=O)CSc1ccccc1)C(=O)c1ccccc1C2=O	0	3	80	5	88	5.27	0	inactive
O=C(CCCl)Nc1ccc2c(c1NC(=O)CCCl)C(=O)c1ccccc1C2=O	15	94	96	83	101	< 4.70	5	inactive
O=C(CCl)Nc1ccc2c(c1NC(=O)Cc1ccc(F)cc1)C(=O)c1ccccc1C2=O	1	8	93	7	88	< 4.70	6	inactive
O=C(CCl)Nc1ccc2c(c1NC(=O)c1cccc(C(F)(F)F)c1)C(=O)c1ccccc1C2=O	0	4	99	5	94	5.25	3	inactive
Cc1ccc(C(=O)Nc2c(NC(=O)CN3CCSCC3)ccc3c2C(=O)c2ccccc2C3=O)cc1	12	72	88	69	85	4.72	20	inactive
O=C(CCl)Nc1ccc2c(c1NC(=O)c1ccccc1F)C(=O)c1ccccc1C2=O	2	5	105	2	78	< 4.70	0	inactive
Cc1ccc(C(=O)Nc2c(NC(=O)CN3CCN(CCO)CC3)ccc3c2C(=O)c2ccccc2C3=O)cc1	0	8	76	44	71	5.68	0	inactive
Cc1ccc(C(=O)Nc2c(NC(=O)CN3CCN(c4ncccn4)CC3)ccc3c2C(=O)c2ccccc2C3=O)cc1	19	79	87	91	102	< 4.70	59	inactive
O=C(CCl)Nc1ccc2c(c1NC(=O)CCCCl)C(=O)c1ccccc1C2=O	30	97	108	116	100	5.95	62	inactive
Cc1ccccc1C(=O)Nc1c(NC(=O)CCl)ccc2c1C(=O)c1ccccc1C2=O	0	0	98	0	73	5.44	0	inactive
Cc1ccc(C(=O)Nc2c(NC(=O)CN3CCN(c4ccccc4)CC3)ccc3c2C(=O)c2ccccc2C3=O)cc1	15	88	93	76	80	< 4.70	23	inactive
O=C(CCl)Nc1ccc2c(c1NC(=O)c1ccno1)C(=O)c1ccccc1C2=O	1	4	92	3	105	5.42	0	inactive
O=C(CCl)Nc1ccc2c(c1NC(=O)c1ccc(Cl)cc1)C(=O)c1ccccc1C2=O	4	6	98	5	92	< 4.70	4	inactive
O=C(CCl)Nc1ccc2c(c1NC(=O)c1ccccc1)C(=O)c1ccccc1C2=O	15	94	96	83	101	6.02	5	inactive
O=C(CCl)Nc1ccc2c(c1NC(=O)c1ccccc1Cl)C(=O)c1ccccc1C2=O	1	5	81	6	101	5.51	0	inactive
Cc1ccc(C(=O)Nc2c(NC(=O)CN(C)C)ccc3c2C(=O)c2ccccc2C3=O)cc1	9	78	99	88	106	5.41	0	inactive
O=C(CCl)Nc1ccc2c(c1NC(=O)CCCl)C(=O)c1ccccc1C2=O	15	92	113	79	103	5.91	19	inactive
O=C(CCl)Nc1ccc2c(c1NC(=O)c1cccc(F)c1)C(=O)c1ccccc1C2=O	0	1	26	8	18	5.46	1	inactive
O=C(CCCCl)Nc1ccc2c(c1NC(=O)CCCCl)C(=O)c1ccccc1C2=O	15	92	113	79	103	5.40	19	inactive
Cc1cccc(C(=O)Nc2c(NC(=O)CCl)ccc3c2C(=O)c2ccccc2C3=O)c1	0	0	116	0	72	5.42	0	inactive
O=C(CCl)Nc1ccc2c(c1NC(=O)c1ccc(C(F)(F)F)cc1)C(=O)c1ccccc1C2=O	6	8	85	6	86	5.18	0	inactive
O=C1c2c(O)ccc(O)c2C(=O)c2c(NCCNCCO)ccc(NCCNCCO)c21 [MITOXANTRONE]						6.54		
COc1cccc2c1C(=O)c1c(O)c3c(c(O)c1C2=O)C[C@@](O)(C(=O)CO)C[C@@H]3O[C@H]1C[C@H](N)[C@H](O)[C@H](C)O1 [DOXORUBICIN]						6.60		
